Among the data in ChEMBL document CHEMBL1137559, “Rational design of 5'-thiourea-substituted alpha-thymidine analogues as thymidine monophosphate kinase inhibitors capable of inhibiting mycobacterial growth” (J Med Chem, 2007) are MCC, Ki and inhibition values, retold here.

Each structure is given as a SMILES string.

Series [1] can be described thus: Cytotoxicity against Vero cells at 100 uM after 3 days. Type of series: cell-based. The note with it: chlorocebus sabaeus. The procedure, abridged:
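Confluent Vero monolayers given serial compound dilutions; incubated 3 days at 37°C, humidified CO2 atmosphere; cultures inspected microscopically for altered morphology. MCC = concentration causing microscopic alteration of mock-infected cultures at day 3.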

The next series has as its target T1, Thymidylate kinase (Mycobacterium tuberculosis, UniProt P9WKE1).
T1 sequence (P9WKE1 whole entry): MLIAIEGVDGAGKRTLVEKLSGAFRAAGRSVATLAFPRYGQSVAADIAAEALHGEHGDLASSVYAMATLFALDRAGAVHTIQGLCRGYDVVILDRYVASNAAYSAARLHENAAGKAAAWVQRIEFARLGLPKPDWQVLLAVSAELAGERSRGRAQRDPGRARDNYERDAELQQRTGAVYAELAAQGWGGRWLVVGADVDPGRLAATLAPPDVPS
As to the kind of experiment: Inhibition of Mycobacterium tuberculosis TMPK expressed in Escherichia coli by spectrophotometric assay. The procedure, abridged:
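Recombinant mycobacterial and human TMPK, both expressed in E. coli, run in an NADH-coupled assay (pyruvate kinase, lactate dehydrogenase, nucleoside diphosphate kinase, 2 units each) read at 334 nm. ATP 0.5 mM and dTMP 0.05 mM held constant; analogues 0.01–2 mM; Ki determined for each enzyme.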

Series [2] in a line: Inhibition of human TMPK expressed in Escherichia coli by spectrophotometric assay.
Series [3] relates to Mycobacterium tuberculosis. Put plainly: Growth inhibition of Mycobacterium tuberculosis H37Rv at 6.25 ug/mL by MABA assay. The format is functional. In a few lines: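 Single-concentration screen in BACTEC 12B medium using the Microplate Alamar Blue Assay; percent inhibition recorded.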
For orientation: The colour change of resazurin is a common sign of viable cells or microbes.

What is called Ki is a dissociation constant, usually derived from enzyme kinetics or from competition with a known ligand. As to `Cc1cn([C@@H]2C[C@H](O)[C@@H](CNC(=S)NCCc3ccccc3)O2)c(=O)[nH]c1=O`, in series [1], the MCC at 72 h, up to 100 µM was more than 100 µM. The Ki was 3.8 µM at Thymidylate kinase and more than 800 µM in series [2].

Broadly, the inhibition is the relative decrease from the control value, in per cent. Consider `Cc1cn([C@@H]2C[C@H](O)[C@@H](CNC(=S)Nc3ccc(Cl)c(Cl)c3)O2)c(=O)[nH]c1=O`, for which the MCC at 72 h, up to 100 µM in series [1] was more than 100 µM. The inhibitory constant (Ki) at Thymidylate kinase is 1 µM; in series [2], 274 µM. Besides, in series [3], the inhibition at 6.25 µg/mL amounted to 38%.

`Cc1cn([C@@H]2C[C@H](O)[C@@H](CNC(=S)Nc3ccc(N4CCOCC4)cc3)O2)c(=O)[nH]c1=O`: on Thymidylate kinase, the Ki was found to be 19.2 µM.

`Cc1cn([C@@H]2C[C@H](O)[C@@H](CNC(=S)NC34CC5CC(CC(C5)C3)C4)O2)c(=O)[nH]c1=O` returned an MCC at 72 h, up to 100 µM in series [1] of more than 100 µM. Moreover, the inhibition constant (Ki) at Thymidylate kinase was determined as 15 µM.

`Cc1cn([C@@H]2C[C@H](O)[C@@H](CNC(=O)c3ccccc3)O2)c(=O)[nH]c1=O` came in with a Ki at Thymidylate kinase of 35 µM.

In the case of `Cc1cn(COCCNC(=S)Nc2ccccc2)c(=O)[nH]c1=O`, the MCC at 72 h, up to 100 µM in series [1] was more than 100 µM. The Ki on Thymidylate kinase amounted to 260 µM.

In turn, `Cc1cn([C@@H]2C[C@H](O)[C@@H](CN=[N+]=[N-])O2)c(=O)[nH]c1=O` showed a Ki on Thymidylate kinase of 26.5 µM.

`Cc1cn([C@H]2C[C@H](CNC(=S)Nc3ccc(Cl)cc3)[C@@H](CO)O2)c(=O)[nH]c1=O` gave an MCC at 72 h, up to 100 µM in series [1] of more than 100 µM. For the same compound, affinity on Thymidylate kinase was put at a Ki of 21 µM.

For the compound `COc1ccc(NC(=S)NC[C@H]2C[C@H](n3cc(C)c(=O)[nH]c3=O)O[C@@H]2CO)cc1`, the MCC at 72 h, up to 100 µM in series [1] was more than 100 µM. This compound also registered a Ki at Thymidylate kinase of 46 µM.

With `Cc1cn([C@H]2C[C@H](CNC(=S)Nc3ccc(Cl)c(Cl)c3)[C@@H](CO)O2)c(=O)[nH]c1=O`, in series [1], the MCC at 72 h, up to 100 µM was more than 100 µM. The same compound displayed an inhibition constant Ki on Thymidylate kinase of 7.2 µM.

In turn, `Cc1cn([C@H]2C[C@H](CNC(=S)Nc3ccc(OCc4ccccc4)cc3)[C@@H](CO)O2)c(=O)[nH]c1=O` came in with an MCC at 72 h, up to 100 µM in series [1] of more than 100 µM. The Ki at Thymidylate kinase is 12 µM.

`Cc1cn([C@@H]2C[C@H](O)[C@@H](CNC(=S)NC(=O)c3ccccc3)O2)c(=O)[nH]c1=O` registered a Ki at Thymidylate kinase of 7.2 µM.

On Thymidylate kinase, `Cc1cn([C@@H]2C[C@H](O)[C@@H](CNC(=S)NCc3ccccc3)O2)c(=O)[nH]c1=O` had a Ki of 5.4 µM.

As for `Cc1cn([C@@H]2CC[C@@H](CNC(=S)Nc3ccc(Cl)c(C(F)(F)F)c3)O2)c(=O)[nH]c1=O`, the Ki on Thymidylate kinase was 2.3 µM; in series [2] it was more than 500 µM. At 6.25 µg/mL the inhibition in series [3] was 34%.

Turning to `Cc1cn([C@@H]2C[C@H](O)[C@@H](CNC(=O)Nc3ccc(Cl)c(Cl)c3)O2)c(=O)[nH]c1=O`, the inhibitory constant (Ki) on Thymidylate kinase was 1.1 µM; in series [2], 116 µM. This compound also came in with an inhibition at 6.25 µg/mL in series [3] of 41%.

For `Cc1cn([C@@H]2C[C@@H](CNC(=O)NC[C@H]3C[C@H](n4cc(C)c(=O)[nH]c4=O)O[C@@H]3CO)[C@H](CO)O2)c(=O)[nH]c1=O`, the results for the inhibition constant Ki (at Thymidylate kinase; in series [2]) were 37 µM and more than 1000 µM, respectively.

Consider `Cc1cn([C@@H]2C[C@H](O)[C@@H](CNC(=O)Nc3ccc(Cl)c(C(F)(F)F)c3)O2)c(=O)[nH]c1=O`, for which the Ki at Thymidylate kinase was 1.9 µM; in series [2] it was 166 µM. This compound also registered an inhibition at 6.25 µg/mL in series [3] of 49%.

In the case of `Cc1cn([C@H]2C[C@H](CNC(=S)Nc3ccccc3)[C@@H](CO)O2)c(=O)[nH]c1=O`, the Ki at Thymidylate kinase turned out to be 69 µM.

Consider `Cc1cn([C@@H]2C[C@H](O)[C@@H](CNC(=S)Nc3ccc(Cl)c(C(F)(F)F)c3)O2)c(=O)[nH]c1=O`, for which the MCC at 72 h, up to 100 µM in series [1] was more than 100 µM. The Ki on Thymidylate kinase is 0.6 µM; in series [2], 362 µM. For the same compound, the inhibition at 6.25 µg/mL in series [3] came out at 39%.

On Thymidylate kinase, `COc1ccc(NC(=S)NC[C@H]2O[C@H](n3cc(C)c(=O)[nH]c3=O)C[C@@H]2O)cc1` gave an inhibition constant Ki of 10 µM.

In series [1], `Cc1cn([C@@H]2C[C@H](O)[C@@H](CNC(=S)NCc3ccc(Cl)c(C(F)(F)F)c3)O2)c(=O)[nH]c1=O` yielded an MCC at 72 h, up to 100 µM of more than 100 µM. Moreover, the values for the Ki (on Thymidylate kinase; in series [2]) were 2.6 µM and 50 µM, respectively.

With `Cc1cn([C@@H]2C=C[C@@H](CNC(=S)Nc3ccc(Cl)c(C(F)(F)F)c3)O2)c(=O)[nH]c1=O`, the Ki on Thymidylate kinase was 3.8 µM; in series [2], 190 µM. At 6.25 µg/mL the inhibition in series [3] was 55%.

`Cc1cn([C@@H]2C[C@H](O)[C@@H](CNC(=S)Nc3ccccc3)O2)c(=O)[nH]c1=O`: the MCC at 72 h, up to 100 µM in series [1] was more than 100 µM. This compound displayed an inhibition constant (Ki) at Thymidylate kinase of 16 µM.

Compound `Cc1ccc(NC(=S)NC[C@H]2O[C@H](n3cc(C)c(=O)[nH]c3=O)C[C@@H]2O)cc1` registered an inhibitory constant (Ki) at Thymidylate kinase of 7.8 µM.

In the case of `Cc1ccc(NC(=S)NC[C@H]2C[C@H](n3cc(C)c(=O)[nH]c3=O)O[C@@H]2CO)cc1`, in series [1], the MCC at 72 h, up to 100 µM is more than 100 µM. This compound returned a Ki on Thymidylate kinase of 36 µM.

For `Cc1cn([C@@H]2C[C@H](O)[C@@H](CNC(=S)NCCc3ccc(Cl)c(Cl)c3)O2)c(=O)[nH]c1=O`, the MCC at 72 h, up to 100 µM in series [1] is more than 100 µM. In addition, the results for the inhibitory constant (Ki) (on Thymidylate kinase; in series [2]) were 2.2 µM and 79 µM, respectively.

On Thymidylate kinase, `Cc1cn([C@@H]2C[C@H](O)[C@@H](CNC(=S)Nc3ccc4c(c3)C(=O)OC43c4ccc(O)cc4Oc4cc(O)ccc43)O2)c(=O)[nH]c1=O` registered a Ki of 5.4 µM.

Consider `Cc1cn(COCCNC(=S)Nc2ccc(Cl)c(C(F)(F)F)c2)c(=O)[nH]c1=O`, for which the MCC at 72 h, up to 100 µM in series [1] came out at 100 µM. On Thymidylate kinase, this compound yielded an inhibition constant (Ki) of 37 µM. The same compound returned an inhibition at 6.25 µg/mL in series [3] of 34%.

In series [1], `Cc1cn([C@@H]2C[C@H](O)[C@@H](CNC(=S)NC(c3ccccc3)c3ccccc3)O2)c(=O)[nH]c1=O` returned an MCC at 72 h, up to 100 µM of more than 100 µM. Moreover, the inhibitory constant (Ki) at Thymidylate kinase was 4.9 µM; in series [2], more than 500 µM.

At Thymidylate kinase, `Cc1cn([C@@H]2C[C@H](O)[C@@H](CN)O2)c(=O)[nH]c1=O` had an inhibition constant Ki of 16 µM.

`Cc1cn([C@H]2C[C@H](CNC(=S)Nc3ccc(Cl)c(C(F)(F)F)c3)[C@@H](CO)O2)c(=O)[nH]c1=O` gave an MCC at 72 h, up to 100 µM in series [1] of more than 100 µM. For the same compound, the inhibition constant (Ki) at Thymidylate kinase is 5 µM; in series [2], more than 1000 µM.

For the compound `Cc1cn([C@@H]2C[C@H](O)[C@@H](CNC(=S)Nc3ccc(Cl)cc3)O2)c(=O)[nH]c1=O`, the values for the inhibitory constant (Ki) (at Thymidylate kinase; in series [2]) were 3.2 µM and more than 1000 µM, respectively.
